Converted amounts (≈) assume the structure as drawn.
Tests used:
Assay type in all cases: functional
[1] = system: Bacillus subtilis; assay: Antibacterial activity against Bacillus subtilis ATCC 33712 after 24 hrs by microtiter broth dilution method; conditions: ATCC 33712, 24 h
Summary of the method: (§1)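 Compounds dissolved in DMSO and serially diluted by microtiter broth dilution following NCCLS guidance. Plates incubated at 37 °C for 24 h. MIC80 (ug/mL) taken as the lowest concentration inhibiting visible growth. Ceftazidime, cefotaxime, cefradine and sodium penicillin served as reference drugs.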

[2] = system: Pseudomonas aeruginosa; assay: Antibacterial activity against Pseudomonas aeruginosa ATCC 49189 after 24 hrs by microtiter broth dilution method; conditions: ATCC 49189, 24 h; summary of the method: as §1
[3] = system: Staphylococcus aureus; assay: Antibacterial activity against Staphylococcus aureus ATCC 29213 after 24 hrs by microtiter broth dilution method; conditions: ATCC 29213, 24 h; summary of the method: as §1
[4] = system: Staphylococcus aureus; assay: Antibacterial activity against methicillin-resistant Staphylococcus aureus ATCC 700699 after 24 hrs by microtiter broth dilution method; conditions: ATCC 700699, 24 h
Summary of the method: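 Compounds dissolved in DMSO and serially diluted in microtiter broth following NCCLS guidance. Plates were incubated at 37 °C for 24 h. MIC80 was read as the lowest concentration inhibiting visible growth of the organism, in µg/mL.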

[5] = system: Escherichia coli; assay: Antibacterial activity against Escherichia coli ATCC 11303 after 24 hrs by microtiter broth dilution method; conditions: ATCC 11303, 24 h; summary of the method: as §1

Row | SMILES | MIC80 [1] [µg/mL] | MIC80 [2] [µg/mL] | MIC80 [3] [µg/mL] | MIC80 [4] [µg/mL] | MIC80 [5] [µg/mL]
1 | COc1ccc(-c2cc3ccc(OCc4ccccc4)cc3o2)cc1 | > 200 | > 200 | > 200 | > 200 | > 200
2 | c1ccc(COc2ccc3cc(-c4ccccc4)oc3c2)cc1 | 100 (≈ 333 µM) | 100 (≈ 333 µM) | 100 (≈ 333 µM) | > 200 | > 200
3 | COc1ccc(-c2oc3cc(OCCc4nc(-c5ccccc5)oc4C)ccc3c2C(C)=O)cc1 | > 200 | > 200 | > 200 | > 200 | > 200
4 | Cc1ccc(-c2cc3ccc(OCc4ccccc4)cc3o2)o1 | > 200 | > 200 | > 200 | 12.5 (≈ 41.1 µM) | > 200
5 | COc1cc(C(=O)c2c(-c3ccc(C)o3)oc3cc(OCCc4nc(-c5ccccc5)oc4C)ccc23)cc(OC)c1OC | > 200 | > 200 | 12.5 (≈ 21.1 µM) | > 200 | > 200
6 | CC(C)(O/N=C(\C(=O)N[C@@H]1C(=O)N2C(C(=O)[O-])=C(C[n+]3ccccc3)CS[C@H]12)c1csc(N)n1)C(=O)O [CEFTAZIDIME] | 6.25 (≈ 11.4 µM) | 12.5 (≈ 22.9 µM) | 0.78 (≈ 1.43 µM) | 12.5 (≈ 22.9 µM) | > 200
7 | CC1(C)S[C@@H]2[C@H](NC(=O)Cc3ccccc3)C(=O)N2[C@H]1C(=O)[O-].[Na+] [PENICILLIN G SODIUM] | < 0.39 |  | 3.12 | 3.12 | 0.78
8 | Oc1ccc2cc(-c3ccccc3)oc2c1 | 3.12 (≈ 14.8 µM) | 0.78 (≈ 3.71 µM) | 6.25 (≈ 29.7 µM) | 1.56 (≈ 7.42 µM) | 6.25 (≈ 29.7 µM)
9 | CC(=O)c1c(-c2ccc(C)o2)oc2cc(O)ccc12 | 12.5 (≈ 48.8 µM) | 12.5 (≈ 48.8 µM) | 6.25 (≈ 24.4 µM) | 6.25 (≈ 24.4 µM) | 12.5 (≈ 48.8 µM)
10 | COc1ccc(-c2oc3cc(OCCc4nc(-c5ccccc5)oc4C)ccc3c2C(=O)/C=C/c2cc(OC)c(OC)c(OC)c2)cc1 | > 200 | > 200 | > 200 | > 200 | > 200
11 | COc1ccc(-c2cc3ccc(OCCc4nc(-c5ccccc5)oc4C)cc3o2)cc1 | 50 (≈ 118 µM) | > 200 | > 200 | > 200 | > 200
12 | CC(=O)c1c(-c2ccc(C)o2)oc2cc(OCCc3nc(-c4ccccc4)oc3C)ccc12 | > 200 | > 200 | > 200 | > 200 | > 200
13 | Cc1oc(-c2ccccc2)nc1CCOc1ccc2cc(-c3ccccc3)oc2c1 | > 200 | > 200 | > 200 | > 200 | > 200
14 | CO/N=C(\C(=O)N[C@@H]1C(=O)N2C(C(=O)O)=C(COC(C)=O)CS[C@H]12)c1csc(N)n1 [CEFOTAXIME] | 0.78 (≈ 1.71 µM) |  | 3.12 (≈ 6.85 µM) | 3.12 (≈ 6.85 µM) | > 200
15 | CC1=C(C(=O)O)N2C(=O)[C@@H](NC(=O)[C@H](N)C3=CCC=CC3)[C@H]2SC1 [CEPHRADINE] | 50 (≈ 143 µM) | > 200 | > 200 | > 200 | 25 (≈ 71.5 µM)
16 | COc1cc(NCc2c(-c3ccccc3)oc3cc(OCCc4nc(-c5ccccc5)oc4C)ccc23)cc(OC)c1OC | > 200 | > 200 | > 200 | > 200 | > 200
17 | COc1ccc(-c2cc3ccc(O)cc3o2)cc1 | 1.56 (≈ 6.49 µM) | 1.56 (≈ 6.49 µM) | 1.56 (≈ 6.49 µM) | 0.78 (≈ 3.25 µM) | 3.12 (≈ 13 µM)
18 | Cc1ccc(-c2oc3cc(OCCc4nc(-c5ccccc5)oc4C)ccc3c2C(=O)c2ccc(C(F)(F)F)cc2)o1 | > 200 | > 200 | > 200 | > 200 | > 200
19 | COc1cc(/N=C/c2c(-c3ccccc3)oc3cc(OCCc4nc(-c5ccccc5)oc4C)ccc23)cc(OC)c1OC | > 200 | > 200 | 3.12 (≈ 5.3 µM) | > 200 | > 200
20 | Cc1ccc(-c2cc3ccc(O)cc3o2)o1 | 1.56 (≈ 7.28 µM) | 0.78 (≈ 3.64 µM) | 1.56 (≈ 7.28 µM) | 3.12 (≈ 14.6 µM) | 3.12 (≈ 14.6 µM)
21 | Cc1ccc(-c2oc3cc(OCCc4nc(-c5ccccc5)oc4C)ccc3c2C(=O)c2ccco2)o1 | > 200 | > 200 | > 200 | > 200 | > 200

From ChEMBL document CHEMBL2040849, “Synthesis and antimicrobial evaluation of 3-methanone-6-substituted-benzofuran derivatives” (2012)
